Converted amounts (≈) assume the structure as drawn.
Key:
Pichia kudriavzevii [1] = experiment: Antifungal activity against Candida krusei E28 after 48 hrs by broth microdilution method; format: functional
Summary of the method: (§1)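 In vitro antifungal screening against eight strains. Compounds tested at concentrations in the range 62.5–1.95 µmol/L.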

Aspergillus fumigatus [2] = experiment: Antifungal activity against Aspergillus fumigatus 231 after 24 hrs by broth microdilution method; format: functional; summary of the method: as §1
Lichtheimia corymbifera [3] = experiment: Antifungal activity against Absidia corymbifera 272 after 24 hrs by broth microdilution method; format: functional; summary of the method: as §1
Trichosporon beigelii [4] = experiment: Antifungal activity against Trichosporon beigelii 1188 after 24 hrs by broth microdilution method; format: functional; summary of the method: as §1
Trichosporon beigelii [5] = experiment: Antifungal activity against Trichosporon beigelii 1188 after 48 hrs by broth microdilution method; format: functional; summary of the method: as §1
Aspergillus fumigatus [6] = experiment: Antifungal activity against Aspergillus fumigatus 231 after 48 hrs by broth microdilution method; format: functional; summary of the method: as §1
[7] = system: Trichophyton mentagrophytes; experiment: Antifungal activity against Trichophyton mentagrophytes 445 after 24 hrs by broth microdilution method; format: functional; summary of the method: as §1
Pichia kudriavzevii [8] = experiment: Antifungal activity against Candida krusei E28 after 24 hrs by broth microdilution method; format: functional; summary of the method: as §1
Candida albicans [9] = experiment: Antifungal activity against Candida albicans ATCC 44859 after 24 hrs by broth microdilution method; format: functional; conditions: ATCC 44859, 24 h; summary of the method: as §1
Lichtheimia corymbifera [10] = experiment: Antifungal activity against Absidia corymbifera 272 after 48 hrs by broth microdilution method; format: functional; summary of the method: as §1
[11] = system: Mycobacterium tuberculosis; experiment: Antitubercular activity against Mycobacterium tuberculosis H37Rv at 6.25 ug/ml by microplate alamar blue assay; format: functional
Summary of the method: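 Primary single-concentration screen at the TAACF against M. tuberculosis H37Rv (ATCC 27294) in BACTEC 12B medium, read by Microplate Alamar Blue Assay. Each compound was tested at 6.25 per mL, or at the molar equivalent of the highest-molecular-weight compound in its congener series.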

[12] = system: Mycobacterium tuberculosis; experiment: Antitubercular activity against Mycobacterium tuberculosis H37Rv by microplate alamar blue assay; format: functional
Candida tropicalis [13] = experiment: Antifungal activity against Candida tropicalis ATCC 156 after 24 hrs by broth microdilution method; format: functional; conditions: ATCC 156, 24 h; summary of the method: as §1
Nakaseomyces glabratus [14] = experiment: Antifungal activity against Candida glabrata 20/I after 48 hrs by broth microdilution method; format: functional; summary of the method: as §1
[15] = Lipophilicity, log K of the compound; format: physicochemical
Summary of the method: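 Mobile phase used methanol as organic modifier. The capacity factor k was measured and log k calculated from it. Chiral compounds were measured several times.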

Nakaseomyces glabratus [16] = experiment: Antifungal activity against Candida glabrata 20/I after 24 hrs by broth microdilution method; format: functional; summary of the method: as §1
[17] = system: Trichophyton mentagrophytes; experiment: Antifungal activity against Trichophyton mentagrophytes 445 after 48 hrs by broth microdilution method; format: functional; summary of the method: as §1
Candida albicans [18] = experiment: Antifungal activity against Candida albicans ATCC 44859 after 48 hrs by broth microdilution method; format: functional; conditions: ATCC 44859, 48 h; summary of the method: as §1
Candida tropicalis [19] = experiment: Antifungal activity against Candida tropicalis ATCC 156 after 48 hrs by broth microdilution method; format: functional; conditions: ATCC 156, 48 h; summary of the method: as §1

Row | Structure (SMILES) | IC80 (Pichia kudriavzevii [1]) | IC80 (Aspergillus fumigatus [2]) | IC80 (Lichtheimia corymbifera [3]) | IC80 (Trichosporon beigelii [4]) | IC80 (Trichosporon beigelii [5]) | IC80 (Aspergillus fumigatus [6]) | IC80 [7] | IC80 (Pichia kudriavzevii [8]) | IC80 (Candida albicans [9]) | IC80 (Lichtheimia corymbifera [10]) | inhibition at 6.25 µg/mL [11] | MIC [12] | IC80 (Candida tropicalis [13]) | IC80 (Nakaseomyces glabratus [14]) | log K [15] | IC80 (Nakaseomyces glabratus [16]) | IC80 [17] | IC80 (Candida albicans [18]) | IC80 (Candida tropicalis [19])
1 | C[C@@H](NC(=O)OCc1ccccc1)C(=O)Oc1ccc(Cl)cc1C(=O)Nc1cccc(Cl)c1 | 31.2 µg/mL (≈ 64.1 µM) | > 62.5 µg/mL | 31.2 µg/mL (≈ 64.1 µM) | > 62.5 µg/mL | > 62.5 µg/mL | > 62.5 µg/mL | 7.81 µg/mL (≈ 16 µM) | 31.2 µg/mL (≈ 64.1 µM) | 62.5 µg/mL (≈ 128 µM) | 31.2 µg/mL (≈ 64.1 µM) | 36% | > 6.25 µg/mL | 62.5 µg/mL (≈ 128 µM) | 62.5 µg/mL (≈ 128 µM) | 0.699 | 62.5 µg/mL (≈ 128 µM) | 7.81 µg/mL (≈ 16 µM) | > 62.5 µg/mL | > 62.5 µg/mL
2 | O=C(N[C@@H](Cc1ccccc1)C(=O)Oc1ccc(Cl)cc1C(=O)Nc1ccc(Cl)cc1)OCc1ccccc1 | 15.6 µg/mL (≈ 27.7 µM) | > 62.5 µg/mL | 15.6 µg/mL (≈ 27.7 µM) | 31.2 µg/mL (≈ 55.5 µM) | 62.5 µg/mL (≈ 111 µM) | > 62.5 µg/mL | 7.81 µg/mL (≈ 13.9 µM) | 15.6 µg/mL (≈ 27.7 µM) | 62.5 µg/mL (≈ 111 µM) | 15.6 µg/mL (≈ 27.7 µM) | 16% | > 6.25 µg/mL | 31.2 µg/mL (≈ 55.5 µM) | 31.2 µg/mL (≈ 55.5 µM) | 1.0971 | 31.2 µg/mL (≈ 55.5 µM) | 7.81 µg/mL (≈ 13.9 µM) | 62.5 µg/mL (≈ 111 µM) | 31.2 µg/mL (≈ 55.5 µM)
3 | O=C(CNC(=O)OCc1ccccc1)Oc1ccc(Cl)cc1C(=O)Nc1ccc(Cl)cc1 | 31.2 µg/mL (≈ 66 µM) | > 62.5 µg/mL | 31.2 µg/mL (≈ 66 µM) | 62.5 µg/mL (≈ 132 µM) | > 62.5 µg/mL | > 62.5 µg/mL | 15.6 µg/mL (≈ 33 µM) | 31.2 µg/mL (≈ 66 µM) | 62.5 µg/mL (≈ 132 µM) | 62.5 µg/mL (≈ 132 µM) | 16% | > 6.25 µg/mL | 31.2 µg/mL (≈ 66 µM) | 62.5 µg/mL (≈ 132 µM) | 0.6367 | 62.5 µg/mL (≈ 132 µM) | 15.6 µg/mL (≈ 33 µM) | 62.5 µg/mL (≈ 132 µM) | 31.2 µg/mL (≈ 66 µM)
4 | OC(Cn1cncn1)(Cn1cncn1)c1ccc(F)cc1F [FLUCONAZOLE] | 15.6 µg/mL (≈ 51 µM) | > 125 µg/mL | > 125 µg/mL | 0.24 µg/mL (≈ 0.784 µM) | 0.48 µg/mL (≈ 1.57 µM) | > 125 µg/mL | 1.95 µg/mL (≈ 6.37 µM) | 3.91 µg/mL (≈ 12.8 µM) | 0.06 µg/mL (≈ 0.196 µM) | > 125 µg/mL |  |  | 0.12 µg/mL (≈ 0.392 µM) | 3.91 µg/mL (≈ 12.8 µM) |  | 0.98 µg/mL (≈ 3.2 µM) | 3.91 µg/mL (≈ 12.8 µM) | 0.12 µg/mL (≈ 0.392 µM) | > 125 µg/mL
5 | C[C@H](NC(=O)OCc1ccccc1)C(=O)Oc1ccc(Cl)cc1C(=O)Nc1ccc(C(F)(F)F)cc1 | 31.2 µg/mL (≈ 60 µM) | 7.81 µg/mL (≈ 15 µM) | 31.2 µg/mL (≈ 60 µM) | 62.5 µg/mL (≈ 120 µM) | 250 µg/mL (≈ 480 µM) | 15.6 µg/mL (≈ 30 µM) | 1.95 µg/mL (≈ 3.74 µM) | 7.81 µg/mL (≈ 15 µM) | 62.5 µg/mL (≈ 120 µM) | 62.5 µg/mL (≈ 120 µM) | 99% | 3.13 µg/mL (≈ 6.01 µM) | 500 µg/mL (≈ 960 µM) | 250 µg/mL (≈ 480 µM) | 0.8149 | 125 µg/mL (≈ 240 µM) | 1.95 µg/mL (≈ 3.74 µM) | 250 µg/mL (≈ 480 µM) | 500 µg/mL (≈ 960 µM)
6 | O=C(CNC(=O)OCc1ccccc1)Oc1ccc(Cl)cc1C(=O)Nc1ccc(C(F)(F)F)cc1 | 31.2 µg/mL (≈ 61.7 µM) | 125 µg/mL (≈ 247 µM) | 31.2 µg/mL (≈ 61.7 µM) | 31.2 µg/mL (≈ 61.7 µM) | 31.2 µg/mL (≈ 61.7 µM) | > 125 µg/mL | 15.6 µg/mL (≈ 30.8 µM) | 31.2 µg/mL (≈ 61.7 µM) | 62.5 µg/mL (≈ 123 µM) | 31.2 µg/mL (≈ 61.7 µM) | 89% | > 6.25 µg/mL | 125 µg/mL (≈ 247 µM) | > 125 µg/mL | 0.7292 | 31.2 µg/mL (≈ 61.7 µM) | 15.6 µg/mL (≈ 30.8 µM) | 62.5 µg/mL (≈ 123 µM) | > 125 µg/mL
